According to ChEMBL document CHEMBL1154198, “Chemical genetics of Plasmodium falciparum” (Nature, 2010):

Tests used:
Plasmodium falciparum [1] = assay: ST_JUDE: Plasmodium falciparum 3D7 EC50 (uM) as measured by SYBR green dye; assay type: functional, organism-based
Plasmodium falciparum [2] = assay: ST_JUDE: Plasmodium falciparum K1 EC50 (uM) as measured by SYBR green dye; assay type: functional, organism-based
Plasmodium falciparum [3] = assay: ST_JUDE: Cytotoxicity against Plasmodium falciparum 3D7; assay type: functional, organism-based
Procedure, shortened: (§1)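 Asexual P. falciparum grown in human erythrocytes, exposed to compounds for 72 h, and growth read as the DNA quantity in treated versus control cultures. Dose-response run at 12 concentrations from 10 μM to 5 nM.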

Plasmodium falciparum [4] = assay: ST_JUDE: Cytotoxicity against Plasmodium falciparum K1; assay type: functional, organism-based; procedure, shortened: as §1
Plasmodium falciparum [5] = assay: ST_JUDE: Cytotoxicity against Plasmodium falciparum V1/S; assay type: functional, organism-based
Toxoplasma gondii = assay: ST_JUDE: Growth inhibition of to Toxoplasma gondii, in human U-2OS cells, as measured by luciferase.; assay type: functional, organism-based; settings: RH, U2OS
Procedure, shortened: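 T. gondii parasites engineered to express luciferase; drug sensitivity read by luminescence.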

Trypanosoma brucei = assay: ST_JUDE: Cytotoxicity using luciferase to measure ATP as an indicator of the viability of Trypanosoma brucei; assay type: functional, organism-based
Leishmania major = assay: ST_JUDE: Cytotoxicity using Alamar Blue to measure viability of Leishmania major; assay type: functional, organism-based
Procedure, shortened: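 L. major promastigotes; drug susceptibility read with Alamar Blue.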

[6] = ST_JUDE: Cytotoxicity using luciferase to measure ATP as an indicator of the viability of human foreskin fibroblast cells (BJ); assay type: toxicity, cell-based
[7] = ST_JUDE: Cytotoxicity using luciferase to measure ATP as an indicator of the viability of human epithelial hepatocellular carcinoma cells (HepG2); assay type: toxicity, cell-based
[8] = ST_JUDE: Cytotoxicity using luciferase to measure ATP as an indicator of the viability of human epithelial embryonic kidney cells (HEK293); assay type: toxicity, cell-based
[9] = ST_JUDE: Cytotoxicity using luciferase to measure ATP as an indicator of the viability of human Burkitt''s lymphoma lymphoblast cells (Raji); assay type: toxicity, cell-based
Plasmodium falciparum [10] = assay: ST_JUDE: Cytotoxicity against Plasmodium falciparum Dd2; assay type: functional, organism-based
Plasmodium falciparum [11] = assay: ST_JUDE: Cytotoxicity against Plasmodium falciparum W2; assay type: functional, organism-based
Plasmodium falciparum [12] = assay: ST_JUDE: Cytotoxicity against Plasmodium falciparum SB-A6; assay type: functional, organism-based
Plasmodium falciparum [13] = assay: ST_JUDE: Cytotoxicity against Plasmodium falciparum D10 transfected with yeast DHOD; assay type: functional, organism-based

Compound | EC50 (Plasmodium falciparum [1]) [nM] | EC50 (Plasmodium falciparum [2]) [nM] | EC50 (Plasmodium falciparum [3]) [nM] | EC50 (Plasmodium falciparum [4]) [nM] | EC50 (Plasmodium falciparum [5]) [nM] | EC50 (Toxoplasma gondii) [nM] | EC50 (Trypanosoma brucei) [nM] | EC50 (Leishmania major) [nM] | EC50 [6] [nM] | EC50 [7] [nM] | EC50 [8] [nM] | EC50 [9] [nM] | EC50 (Plasmodium falciparum [10]) [nM] | EC50 (Plasmodium falciparum [11]) [nM] | EC50 (Plasmodium falciparum [12]) [nM] | EC50 (Plasmodium falciparum [13]) [nM]
COc1ccc(NC(=O)C2c3ccccc3C(=O)N(C3CCCC3)C2c2cccs2)cc1 (stereo not drawn) | 979 | 1220 | 1230 | 1170 | 1020 | > 22300 | 6530 | > 17400 | > 40700 | > 40700 | > 40700 | > 40700 | 1110 | > 10500 | 1970 | 1410
CN(C)c1cc[n+](CC(=O)c2ccc(Br)cc2)cc1 | 1090 | 1500 | 1610 | 2610 | > 7920 | > 16900 | > 29600 | > 13200 | > 30800 | > 30800 | > 30800 | > 30800 | 1030 | > 7920 | > 7920 | 4300
CC(C)CN1C(=O)c2ccccc2C(C(=O)Nc2cccc(C#N)c2)C1c1cccs1 (stereo not drawn) | 58.4 | 80.9 | 271 | 232 | 296 | > 25700 | 3180 | > 20100 | > 46800 | > 46800 | > 46800 | > 46800 | 161 | 196 | 351 | 366
CCCN(C(=O)C(=O)Nc1ccc2nc3n(c(=O)c2c1)CCCCC3)c1ccc(OCC)cc1 | 673 | 289 | 490 | 326 | 215 | > 25900 | > 45300 | > 20200 | > 47300 | > 47300 | > 47300 | > 47300 | 700 | 334 | 346 | 220
C=CCn1c(=N)n(CC(O)c2ccc(Cl)c(Cl)c2)c2ccccc21 (stereo not drawn) | 334 | 181 | 1080 | 602 | 788 | > 24500 | 8340 | > 19100 | > 44700 | 16400 | 39200 | 26400 | 434 | 512 | 2530 | 2630
CC(C)c1ccc(S(=O)(=O)NC2=C/C(=N\c3ccc(O)cc3)C(=O)c3ccccc32)cc1 | 346 | 125 | 547 | 425 | 836 | > 19000 | 750 | > 14900 | 3580 | 2220 | 5470 | 3020 | 946 | 823 | 290 | 288
COc1cc(C2CC(=O)NC3=C2C(=O)CC(c2ccccc2Cl)C3)cc(Br)c1O (stereo not drawn) | 1280 | 945 | 1860 | 1910 | 2730 | > 29700 | 16400 | > 23200 | > 54200 | > 54200 | > 54200 | > 54200 | 1910 | 1060 | 2450 | 1930
CCCCCCn1c(=N)n(CC(O)COc2ccccc2C)c2ccccc21 (stereo not drawn) | 1260 | 715 | 2200 | 1430 | 2090 | 13900 | 3730 | > 23400 | 16800 | 6980 | 20300 | 12600 | 1110 | 1290 | 4670 | 6570
CN1C(=O)/C(=C\c2ccccc2Cl)Sc2ccc(C(=O)NC3CCN(Cc4ccccc4)CC3)cc21 | 276 | 254 | 1740 | 2910 | 3970 | > 23300 | 3470 | > 18200 | > 42500 | 17900 | > 42500 | > 42500 | 1150 | > 10900 | 717 | 1090
CO/C(O)=C1\C(C)=NC2=C(C(=O)CC(c3ccc(OC)c(OC)c3)C2)C1c1ccccc1F (stereo not drawn) | 504 | 433 | 427 | 412 | 911 | > 24500 | > 42900 | > 19200 | > 44800 | > 44800 | > 44800 | > 44800 | 766 | 296 | 556 | 746
CCOC(=O)C1(Cc2ccccc2)CCN(Cc2cccc(OC)c2O)CC1 | 2290 | 1050 | 1490 | 645 | 908 | > 20300 | 30900 | > 15800 | > 37000 | > 37000 | > 37000 | > 37000 | 1760 | 1430 | 3000 | 2550
CN(C(=O)c1cc2c(s1)-c1ccccc1S(=O)(=O)C2)c1cccc(C(F)(F)F)c1 | 744 | 1250 | 350 | 356 | 684 | > 22400 | 18100 | > 17500 | > 40800 | > 40800 | > 40800 | > 40800 | 335 | 116 | 414 | 431
OC(CNC1CCCC1)Cn1c2ccc(Cl)cc2c2cc(Cl)ccc21 (stereo not drawn) | 990 | 146 | 576 | 258 | 690 | > 13300 | 2020 | > 10400 | > 24300 | 8670 | 20500 | 10900 | 253 | 572 | 635 | 652
